# Data published in ChEMBL document CHEMBL1649165, “Activity profile in vitro of micafungin against Spanish clinical isolates of common and emerging species of yeasts and molds” (2009).
# Experiments:
# Assay type in all cases: functional
# Pichia norvegensis = assay: Antimicrobial activity against Candida norvegensis by broth microdilution method
# Summary of the method: (§1)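 Clinical isolates from human patients, tested by broth microdilution using the AFST-EUCAST reference procedure for fermentative yeasts. The MIC was read per that reference method.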
# Aspergillus = assay: Antimicrobial activity against Aspergillus spp. by broth microdilution method
# Summary of the method: (§2)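 Clinical mould isolates, tested by broth microdilution using the AFST-EUCAST reference method for filamentous fungi. For echinocandins, the endpoint was the minimum effective concentration: the lowest drug concentration giving aberrant hyphal growth, read with an inverted microscope.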
# [Candida] zeylanoides = Antimicrobial activity against Candida zeylanoides by broth microdilution method; settings: Dujonia zeylanoides; summary of the method: as §1
# Aspergillus fumigatus = assay: Antimicrobial activity against Aspergillus fumigatus by broth microdilution method; summary of the method: as §2
# Debaryomyces hansenii = assay: Antimicrobial activity against Candida famata by broth microdilution method; summary of the method: as §1
# Rhizomucor = assay: Antimicrobial activity against Rhizomucor spp.by broth microdilution method
# Summary of the method: (§3)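 Filamentous fungus clinical isolates tested by the AFST-EUCAST reference broth microdilution method for moulds. For echinocandins, the endpoint was the minimum effective concentration: the lowest drug concentration giving aberrant hyphal growth, read with an inverted microscope.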
# Lomentospora prolificans = assay: Antimicrobial activity against Scedosporium prolificans by broth microdilution method; summary of the method: as §3
# Saccharomyces cerevisiae = assay: Antimicrobial activity against Saccharomyces cerevisiae by broth microdilution method
# [1] = tested on: Cladophialophora bantiana; assay: Antimicrobial activity against Cladophialophora bantiana by broth microdilution method; summary of the method: as §2
# Candida metapsilosis = assay: Antimicrobial activity against Candida metapsilosis by broth microdilution method; settings: Lodderomyces metapsilosis; summary of the method: as §1
# Aspergillus sydowii = assay: Antimicrobial activity against Aspergillus sydowii by broth microdilution method; summary of the method: as §2
# Trichosporon dermatis = assay: Antimicrobial activity against Trichosporon dermatis by broth microdilution method; settings: Cutaneotrichosporon dermatis
# Summary of the method: (§4)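 Nonfermentative yeast clinical isolates (Rhodotorula, Trichosporon) tested by broth microdilution. The EUCAST yeast recommendations were followed strictly, with one minor modification to improve growth. MIC was read as the endpoint.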
# [Candida] inconspicua = Antimicrobial activity against Candida inconspicua by broth microdilution method; settings: Pichia inconspicua; summary of the method: as §1
# Cladosporium = assay: Antimicrobial activity against Cladosporium spp. by broth microdilution method; summary of the method: as §2
# Trichosporon jirovecii = assay: Antimicrobial activity against Trichosporon jirovecii by broth microdilution method; settings: Cutaneotrichosporon jirovecii; summary of the method: as §4
# Trichoderma = assay: Antimicrobial activity against Trichoderma spp. by broth microdilution method; summary of the method: as §3
# Aspergillus sclerotiorum = assay: Antimicrobial activity against Aspergillus sclerotiorum by broth microdilution method; summary of the method: as §2
# Aspergillus versicolor = assay: Antimicrobial activity against Aspergillus versicolor by broth microdilution method; summary of the method: as §2
# Alternaria alternata = assay: Antimicrobial activity against Alternaria alternata by broth microdilution method; summary of the method: as §2
# Pichia kudriavzevii = assay: Antimicrobial activity against Candida krusei by broth microdilution method; summary of the method: as §1
# Candida albicans = assay: Antimicrobial activity against Candida albicans by broth microdilution method; summary of the method: as §1
# Geotrichum candidum = assay: Antimicrobial activity against Galactomyces geotrichum by broth microdilution method
# [2] = Antimicrobial activity against Rhizopus microsporus by broth microdilution method; summary of the method: as §3
# Lichtheimia corymbifera = assay: Antimicrobial activity against Mycocladus corymbiferus by broth microdilution method; summary of the method: as §3
# Paecilomyces lilacinus = assay: Antimicrobial activity against Paecilomyces lilacinus by broth microdilution method; settings: Purpureocillium lilacinum; summary of the method: as §3
# Nakaseomyces glabratus = assay: Antimicrobial activity against Candida glabrata by broth microdilution method; summary of the method: as §1
# Paecilomyces variotii = assay: Antimicrobial activity against Paecilomyces variotii by broth microdilution method; summary of the method: as §3
# Saksenaea vasiformis = assay: Antimicrobial activity against Saksenaea vasiformis by broth microdilution method; summary of the method: as §3
# Candida parapsilosis = assay: Antimicrobial activity against Candida parapsilosis by broth microdilution method; settings: Lodderomyces parapsilosis; summary of the method: as §1
# Wickerhamomyces anomalus = assay: Antimicrobial activity against Candida pelliculosa by broth microdilution method; settings: Hansenula anomala; summary of the method: as §1
# [3] = Antimicrobial activity against Hormographiella aspergillata by broth microdilution method; settings: Coprinopsis cinerea; summary of the method: as §3
# Exophiala jeanselmei = assay: Antimicrobial activity against Exophiala jeanselmei by broth microdilution method
# Trichosporon asahii = assay: Antimicrobial activity against Trichosporon asahii by broth microdilution method; summary of the method: as §4
# Yarrowia lipolytica = assay: Antimicrobial activity against Yarrowia lipolytica by broth microdilution method
# Trichosporon = assay: Antimicrobial activity against Trichosporon spp. by broth microdilution method; summary of the method: as §4
# Magnusiomyces capitatus = assay: Antimicrobial activity against Dipodascus capitatus by broth microdilution method
# Trichosporon ovoides = assay: Antimicrobial activity against Trichosporon ovoides by broth microdilution method; summary of the method: as §4
# Neurospora sitophila = assay: Antimicrobial activity against Chrysonilia sitophila by broth microdilution method; summary of the method: as §2
# Papiliotrema laurentii = assay: Antimicrobial activity against Cryptococcus laurentii by broth microdilution method
# Summary of the method: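 Clinical isolates of nonfermentative yeasts, tested by broth microdilution following EUCAST recommendations. The only change from that method was a minor modification to improve growth.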
# Aspergillus niger = assay: Antimicrobial activity against Aspergillus niger by broth microdilution method; summary of the method: as §2
# Beauveria bassiana = assay: Antimicrobial activity against Beauveria bassiana by broth microdilution method; summary of the method: as §2
structure (smiles),measurement,setting,value
CC[C@@H]([C@H](C)O)n1ncn(-c2ccc(N3CCN(c4ccc(OC[C@@H]5CO[C@@](Cn6cncn6)(c6ccc(F)cc6F)C5)cc4)CC3)cc2)c1=O [POSACONAZOLE],MIC50,Pichia norvegensis,0.03 µg/mL
same,MIC90,Pichia norvegensis,> 8 µg/mL
same,MIC50,Aspergillus,0.12 µg/mL
same,MIC90,Aspergillus,> 8 µg/mL
same,MIC50,[Candida] zeylanoides,0.03 µg/mL
same,MIC90,[Candida] zeylanoides,> 8 µg/mL
same,MIC50,Aspergillus fumigatus,0.06 µg/mL
same,MIC90,Aspergillus fumigatus,0.25 µg/mL
same,MIC50,Debaryomyces hansenii,0.03 µg/mL
same,MIC90,Debaryomyces hansenii,> 8 µg/mL
same,MIC50,Rhizomucor,4 µg/mL
same,MIC90,Rhizomucor,> 8 µg/mL
same,MIC50,Lomentospora prolificans,> 8 µg/mL
same,MIC90,Lomentospora prolificans,> 8 µg/mL
same,MIC50,Saccharomyces cerevisiae,0.25 µg/mL
same,MIC90,Saccharomyces cerevisiae,0.5 µg/mL
same,MIC50,[1],0.06 µg/mL
same,MIC90,[1],> 8 µg/mL
same,MIC50,Candida metapsilosis,0.03 µg/mL
same,MIC90,Candida metapsilosis,> 8 µg/mL
same,MIC50,Aspergillus sydowii,0.25 µg/mL
same,MIC90,Aspergillus sydowii,0.5 µg/mL
same,MIC50,Trichosporon dermatis,0.25 µg/mL
same,MIC90,Trichosporon dermatis,> 8 µg/mL
same,MIC50,[Candida] inconspicua,0.03 µg/mL
same,MIC90,[Candida] inconspicua,> 8 µg/mL
same,MIC50,Cladosporium,0.06 µg/mL
same,MIC90,Cladosporium,> 8 µg/mL
same,MIC50,Trichosporon jirovecii,0.25 µg/mL
same,MIC90,Trichosporon jirovecii,> 8 µg/mL
same,MIC50,Trichoderma,4 µg/mL
same,MIC90,Trichoderma,> 8 µg/mL
same,MIC50,Aspergillus sclerotiorum,0.12 µg/mL
same,MIC90,Aspergillus sclerotiorum,> 8 µg/mL
same,MIC50,Aspergillus versicolor,0.25 µg/mL
same,MIC90,Aspergillus versicolor,0.5 µg/mL
same,MIC50,Alternaria alternata,1 µg/mL
same,MIC90,Alternaria alternata,> 8 µg/mL
same,MIC50,Pichia kudriavzevii,0.12 µg/mL
same,MIC90,Pichia kudriavzevii,0.25 µg/mL
same,MIC50,Candida albicans,0.02 µg/mL
same,MIC90,Candida albicans,0.02 µg/mL
same,MIC50,Geotrichum candidum,0.5 µg/mL
same,MIC90,Geotrichum candidum,0.5 µg/mL
same,MIC50,[2],4 µg/mL
same,MIC90,[2],> 8 µg/mL
same,MIC50,Lichtheimia corymbifera,0.5 µg/mL
same,MIC90,Lichtheimia corymbifera,> 8 µg/mL
same,MIC50,Paecilomyces lilacinus,0.25 µg/mL
same,MIC90,Paecilomyces lilacinus,0.5 µg/mL
same,MIC50,Nakaseomyces glabratus,0.25 µg/mL
same,MIC90,Nakaseomyces glabratus,1 µg/mL
same,MIC50,Paecilomyces variotii,0.03 µg/mL
same,MIC90,Paecilomyces variotii,0.25 µg/mL
same,MIC50,Saksenaea vasiformis,4 µg/mL
same,MIC90,Saksenaea vasiformis,> 8 µg/mL
same,MIC50,Candida parapsilosis,0.02 µg/mL
same,MIC90,Candida parapsilosis,0.03 µg/mL
same,MIC50,Wickerhamomyces anomalus,0.03 µg/mL
same,MIC90,Wickerhamomyces anomalus,> 8 µg/mL
same,MIC50,[3],4 µg/mL
same,MIC90,[3],> 8 µg/mL
same,MIC50,Exophiala jeanselmei,0.06 µg/mL
same,MIC90,Exophiala jeanselmei,> 8 µg/mL
same,MIC50,Trichosporon asahii,0.25 µg/mL
same,MIC90,Trichosporon asahii,> 8 µg/mL
same,MIC50,Yarrowia lipolytica,0.25 µg/mL
same,MIC90,Yarrowia lipolytica,2 µg/mL
same,MIC50,Trichosporon,0.25 µg/mL
same,MIC90,Trichosporon,> 8 µg/mL
same,MIC50,Magnusiomyces capitatus,0.5 µg/mL
same,MIC90,Magnusiomyces capitatus,0.5 µg/mL
same,MIC50,Trichosporon ovoides,0.25 µg/mL
same,MIC90,Trichosporon ovoides,> 8 µg/mL
same,MIC50,Neurospora sitophila,4 µg/mL
same,MIC90,Neurospora sitophila,> 8 µg/mL
same,MIC50,Papiliotrema laurentii,0.25 µg/mL
same,MIC90,Papiliotrema laurentii,> 8 µg/mL
same,MIC50,Aspergillus niger,0.25 µg/mL
same,MIC90,Aspergillus niger,0.5 µg/mL
same,MIC50,Beauveria bassiana,4 µg/mL
same,MIC90,Beauveria bassiana,> 8 µg/mL
